≈ marks a conversion by molar mass, not a printed value. One block for each compound: values may come before it.
Key:
Plasma [1] = assay: Drug metabolism in human plasma assessed as amide bond hydrolysis at 1 uM after 15 to 300 mins by LC-MS/MS analysis; format: ADME, cell-free
Salmonella typhimurium [2] = assay: Genotoxicity in Salmonella typhimurium TA98 in presence of rat liver S9 fraction by Ames test; format: toxicity; settings: salmonella enterica subsp. enterica serovar typhimurium
In short: (§1)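 Ames plate incorporation: strains grown overnight at 37 °C in nutrient broth (TA102 with 0.3 μg/mL tetracycline). Compound at 20–2000 μg/plate in top agar with histidine/biotin, plus rat liver S9 mix (NADP, glucose 6-phosphate, KCl, MgCl2, pH 7.4 phosphate). Vogel–Bonner plates incubated 37 °C, 2 days; colonies counted by image analysis. Positive: dose-dependent ≥2-fold (TA1535, TA98) or ≥1.5-fold (TA97, TA100, TA102) rise over background.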

[3] = Stability at various pH levels assessed as amide bond hydrolysis; format: physicochemical
Homo sapiens [4] = organism: Homo sapiens; assay: Modulation of patient derived full length SMN2 pre mRNA splicing assessed as inclusion of exon 7
Salmonella typhimurium [5] = assay: Genotoxicity in Salmonella typhimurium TA100 in presence of rat liver S9 fraction by Ames test; format: toxicity; settings: salmonella enterica subsp. enterica serovar typhimurium; in short: as §1
Salmonella typhimurium [6] = assay: Genotoxicity in Salmonella typhimurium TA97 in presence of rat liver S9 fraction by Ames test; format: toxicity; settings: salmonella enterica subsp. enterica serovar typhimurium; in short: as §1
Salmonella typhimurium [7] = assay: Genotoxicity in Salmonella typhimurium TA102 in presence of rat liver S9 fraction by Ames test; format: toxicity; settings: salmonella enterica subsp. enterica serovar typhimurium; in short: as §1
Plasma [8] = assay: Drug metabolism in rat plasma assessed as amide bond hydrolysis at 1 uM after 15 to 300 mins by LC-MS/MS analysis; format: ADME, cell-free
[9] = Solubility of the compound in phosphate buffer solution at pH 6.5 by HPLC-UV analysis; format: physicochemical
In short: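 Lysa: duplicate samples from 10 mM DMSO stocks, DMSO evaporated, residue taken up in 0.05 M phosphate buffer pH 6.5, stirred 1 h, shaken 2 h, left overnight, filtered. Filtrate and its 1/10 dilution were read by direct UV or HPLC-UV against a four-point calibration; range 0–666 μg/mL for MW 500.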

Cytochrome P450 3A4 = Cytochrome P450 3A4 (Homo sapiens, UniProt P08684); assay: Inhibition of CYP3A4 (unknown origin); format: ADME
[10] = Octanol-phosphate buffer partition co-efficient, log D of the compound at pH 7.4 after 24 hrs by shake flask method; format: physicochemical
In short: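 CAMDIS shake-flask variant: PVDF membranes impregnated with 1-octanol dipped in 25 mM phosphate buffer pH 7.4 containing compound, shaken 24 h at 23 °C. Two octanol/water ratios were run for hydrophilic or lipophilic compounds. Aqueous concentration was measured by LC/MS with and without octanol, and log D was calculated from the difference and the phase ratio.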

Homo sapiens [11] = organism: Homo sapiens; assay: Modulation of patient derived full length SMN2 pre mRNA splicing assessed as restoration of functional SMN2 to protein level
Cytochrome P450 2C9 = Cytochrome P450 2C9 (Homo sapiens, UniProt P11712); assay: Inhibition of CYP2C9 (unknown origin); format: ADME
Cytochrome P450 2D6 = Cytochrome P450 2D6 (Homo sapiens, UniProt P10635); assay: Inhibition of CYP2D6 (unknown origin); format: ADME
Plasma [12] = assay: Drug metabolism in mouse plasma assessed as amide bond hydrolysis at 1 uM after 15 to 300 mins by LC-MS/MS analysis; format: ADME, cell-free
Salmonella typhimurium [13] = assay: Genotoxicity in Salmonella typhimurium TA1535 in presence of rat liver S9 fraction by Ames test; format: toxicity; settings: salmonella enterica subsp. enterica serovar typhimurium; in short: as §1
hERG (KCNH2) = hERG (KCNH2) (Homo sapiens, UniProt Q12809); assay: Inhibition of human ERG channel
[14] = Glutathione reactivity assessed as GSH adduct formation
[15] = Permeability of the compound by PAMPA; format: physicochemical; settings: read-out: permeability
In short: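 Parallel artificial membrane permeability: phospholipid-coated filter plate sandwiched between donor compound/buffer and acceptor buffer. Donor concentration at start was compared with donor and acceptor concentrations at end time, giving Pe (10−6 cm/s); membrane retention was also determined.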

Mus musculus [16] = assay: Induction of SMN protein levels in C/C-Allele SMA FVB mouse quadriceps muscle administered as po qd for 10 days measured 1 hr post last dose by HTRF assay; format: functional, organism-based
In short: (§2)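 Adult C/C-allele SMA mice dosed orally once daily for 10 days at 1, 3 or 10 mg/kg. SMN protein in brain and quadriceps was expressed as % increase over vehicle-treated animals.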

Mus musculus [17] = assay: Induction of SMN protein levels in C/C-Allele SMA FVB mouse brain administered as po qd for 10 days measured 1 hr post last dose by HTRF assay; format: functional, organism-based; in short: as §2
Mus musculus [18] = assay: Induction of SMN protein levels in C/C-Allele SMA FVB mouse quadriceps muscle at 10 mg/kg, po qd for 10 days measured 1 hrs post last dose by HTRF assay relative to control; format: functional; in short: as §2
[19] = Substrate activity at human P-gp; format: ADME
[20] = Total AUC in neonatal wild type FVB mouse plasma at 3 mg/kg, ip qd for 10 days by LC-MS/MS analysis; format: ADME, organism-based; design: dose 3 mg/kg, route intraperitoneal, time AUCmax
In short: (§3)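 Plasma AUC determined in a satellite group of neonatal (P10) wild-type mice dosed ip. Free AUC was calculated using the free fraction measured in serum from adult mice.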

Mus musculus [21] = assay: Induction of SMN protein levels in neonatal delta7 FVB mouse quadriceps muscle at 1 mg/kg, ip qd administered from postnatal day 3 to day 9 measured 1 hr post last dose by HTRF assay relative to control; format: functional
Mus musculus [22] = assay: Induction of SMN protein levels in neonatal delta7 FVB mouse brain at 3 mg/kg, ip qd administered from postnatal day 3 to day 9 measured 1 hr post last dose by HTRF assay relative to control; format: functional
[23] = Ratio of drug level in wild type FVB mouse brain to plasma at 10 mg/kg, po; format: ADME, organism-based; settings: read-out: BPR
Mus musculus [24] = assay: Induction of SMN protein levels in neonatal delta7 FVB mouse quadriceps muscle administered as ip qd from postnatal day 3 to day 9 measured 1 hr post last dose by HTRF assay relative to control; format: functional, organism-based
Mus musculus [25] = assay: Induction of SMN protein levels in neonatal delta7 FVB mouse quadriceps muscle at 0.3 mg/kg, ip qd administered from postnatal day 3 to day 9 measured 1 hr post last dose by HTRF assay relative to control; format: functional
P-gp = assay: Substrate activity at mouse P-gp assessed as efflux ratio; format: ADME; settings: not told
Mus musculus [26] = assay: Induction of SMN protein levels in C/C-Allele SMA FVB mouse brain at 3 mg/kg, po qd for 10 days measured 1 hr post last dose by HTRF assay relative to control; format: functional; in short: as §2
[27] = Total AUC in wild type FVB mouse plasma at 10 mg/kg, po qd for 10 days by LC-MS/MS analysis; format: ADME, organism-based; design: dose 10 mg/kg, route oral, time AUCmax
Mus musculus [28] = assay: Induction of SMN protein levels in neonatal delta7 FVB mouse brain at 1 mg/kg, ip qd administered from postnatal day 3 to day 9 measured 1 hr post last dose by HTRF assay relative to control; format: functional
Mus musculus [29] = assay: Unbound AUC in neonatal […] FVB mouse plasma at 3 mg/kg, ip qd administered from postnatal day 3 to day 9 by LC-MS/MS analysis; format: ADME, organism-based; settings: in vivo; in short: as §3
Mus musculus [30] = assay: Induction of SMN protein levels in neonatal delta7 FVB mouse quadriceps muscle at 3 mg/kg, ip qd administered from postnatal day 3 to day 9 measured 1 hr post last dose by HTRF assay relative to control; format: functional
Mus musculus [31] = assay: Induction of SMN protein levels in neonatal delta7 FVB mouse brain at 0.3 mg/kg, ip qd administered from postnatal day 3 to day 9 measured 1 hr post last dose by HTRF assay relative to control; format: functional
Mus musculus [32] = assay: Induction of SMN protein levels in C/C-Allele SMA FVB mouse brain at 10 mg/kg, po qd for 10 days measured 1 hr post last dose by HTRF assay relative to control; format: functional; in short: as §2
Mus musculus [33] = assay: Induction of SMN protein levels in neonatal delta7 FVB mouse brain administered as ip qd from postnatal day 3 to day 9 measured 1 hr post last dose by HTRF assay relative to control; format: functional, organism-based
Mus musculus [34] = assay: Induction of SMN protein levels in C/C-Allele SMA FVB mouse brain at 1 mg/kg, po qd for 10 days measured 1 hr post last dose by HTRF assay relative to control; format: functional; in short: as §2
Mus musculus [35] = assay: Induction of SMN protein levels in C/C-Allele SMA FVB mouse quadriceps muscle at 3 mg/kg, po qd for 10 days measured 1 hrs post last dose by HTRF assay relative to control; format: functional; in short: as §2
[36] = Fraction unbound in human plasma; format: ADME, cell-free
Mus musculus [37] = assay: Unbound AUC in C/C-Allele SMA FVB mouse plasma at 10 mg/kg, po qd for 10 days by LC-MS/MS analysis; format: ADME, organism-based; settings: in vivo, 240 h
[38] = Fraction unbound in mouse plasma; format: ADME, cell-free
Mus musculus [39] = assay: Induction of SMN protein levels in C/C-Allele SMA FVB mouse quadriceps muscle at 1 mg/kg, po qd for 10 days measured 1 hrs post last dose by HTRF assay relative to control; format: functional; in short: as §2

Chain of hERG (KCNH2) (Q12809 whole entry): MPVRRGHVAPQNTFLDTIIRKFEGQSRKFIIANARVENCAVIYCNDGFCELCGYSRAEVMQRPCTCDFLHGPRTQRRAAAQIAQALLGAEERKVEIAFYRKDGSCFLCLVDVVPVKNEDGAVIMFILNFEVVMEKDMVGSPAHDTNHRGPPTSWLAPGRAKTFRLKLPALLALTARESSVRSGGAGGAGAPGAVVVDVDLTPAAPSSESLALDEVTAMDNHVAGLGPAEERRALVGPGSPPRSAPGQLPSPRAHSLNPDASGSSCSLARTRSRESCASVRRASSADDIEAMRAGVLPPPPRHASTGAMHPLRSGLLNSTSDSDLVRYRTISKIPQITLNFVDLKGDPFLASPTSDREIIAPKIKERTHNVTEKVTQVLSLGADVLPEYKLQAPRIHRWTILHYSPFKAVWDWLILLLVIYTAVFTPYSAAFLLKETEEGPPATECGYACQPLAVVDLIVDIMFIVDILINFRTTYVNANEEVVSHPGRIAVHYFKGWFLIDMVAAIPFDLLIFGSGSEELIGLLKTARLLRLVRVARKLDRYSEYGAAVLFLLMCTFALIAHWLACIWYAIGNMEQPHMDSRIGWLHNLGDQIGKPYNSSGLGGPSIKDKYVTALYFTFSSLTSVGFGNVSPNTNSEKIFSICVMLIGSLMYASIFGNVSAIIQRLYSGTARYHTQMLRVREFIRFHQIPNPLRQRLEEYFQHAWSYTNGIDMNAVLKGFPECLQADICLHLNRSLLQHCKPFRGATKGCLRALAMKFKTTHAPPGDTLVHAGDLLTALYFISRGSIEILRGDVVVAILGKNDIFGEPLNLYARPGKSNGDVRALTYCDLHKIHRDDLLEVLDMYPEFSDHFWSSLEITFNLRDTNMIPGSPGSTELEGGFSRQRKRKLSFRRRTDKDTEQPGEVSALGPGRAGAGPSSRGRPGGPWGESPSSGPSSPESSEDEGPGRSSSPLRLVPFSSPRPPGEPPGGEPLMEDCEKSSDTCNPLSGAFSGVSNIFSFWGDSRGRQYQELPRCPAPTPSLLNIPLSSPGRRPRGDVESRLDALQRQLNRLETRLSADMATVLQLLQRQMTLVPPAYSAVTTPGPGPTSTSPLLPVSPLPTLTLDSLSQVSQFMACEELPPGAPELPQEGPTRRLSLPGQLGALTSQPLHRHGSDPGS
Chain of Cytochrome P450 2D6 (P10635 whole entry): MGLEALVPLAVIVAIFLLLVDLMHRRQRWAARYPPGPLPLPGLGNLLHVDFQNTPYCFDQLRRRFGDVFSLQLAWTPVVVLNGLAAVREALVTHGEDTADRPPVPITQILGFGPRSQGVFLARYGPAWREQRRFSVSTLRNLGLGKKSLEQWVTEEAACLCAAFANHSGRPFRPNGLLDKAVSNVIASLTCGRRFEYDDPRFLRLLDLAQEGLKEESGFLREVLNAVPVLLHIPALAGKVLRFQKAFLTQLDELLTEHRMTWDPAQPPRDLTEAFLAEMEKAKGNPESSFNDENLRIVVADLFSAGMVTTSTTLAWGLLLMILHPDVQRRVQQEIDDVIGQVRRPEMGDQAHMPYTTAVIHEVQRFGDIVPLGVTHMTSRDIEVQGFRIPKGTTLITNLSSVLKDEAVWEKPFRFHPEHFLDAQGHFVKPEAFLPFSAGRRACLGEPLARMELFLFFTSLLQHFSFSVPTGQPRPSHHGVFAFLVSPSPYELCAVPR
Chain of Cytochrome P450 2C9 (P11712 whole entry): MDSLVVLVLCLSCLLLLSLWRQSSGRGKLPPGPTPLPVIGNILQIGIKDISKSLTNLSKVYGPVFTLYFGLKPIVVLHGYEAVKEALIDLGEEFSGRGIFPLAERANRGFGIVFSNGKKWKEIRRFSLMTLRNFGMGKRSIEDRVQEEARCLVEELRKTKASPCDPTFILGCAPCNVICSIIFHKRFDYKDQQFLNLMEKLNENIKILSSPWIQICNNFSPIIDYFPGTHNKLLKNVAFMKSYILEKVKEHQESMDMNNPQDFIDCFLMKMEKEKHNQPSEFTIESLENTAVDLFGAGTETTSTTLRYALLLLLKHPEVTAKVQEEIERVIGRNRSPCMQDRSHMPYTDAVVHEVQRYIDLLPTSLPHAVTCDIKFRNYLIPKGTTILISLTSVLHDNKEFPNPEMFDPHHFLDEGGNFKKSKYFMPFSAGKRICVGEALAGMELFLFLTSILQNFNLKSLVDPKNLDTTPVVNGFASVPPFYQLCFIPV
Chain of Cytochrome P450 3A4 (P08684 whole entry): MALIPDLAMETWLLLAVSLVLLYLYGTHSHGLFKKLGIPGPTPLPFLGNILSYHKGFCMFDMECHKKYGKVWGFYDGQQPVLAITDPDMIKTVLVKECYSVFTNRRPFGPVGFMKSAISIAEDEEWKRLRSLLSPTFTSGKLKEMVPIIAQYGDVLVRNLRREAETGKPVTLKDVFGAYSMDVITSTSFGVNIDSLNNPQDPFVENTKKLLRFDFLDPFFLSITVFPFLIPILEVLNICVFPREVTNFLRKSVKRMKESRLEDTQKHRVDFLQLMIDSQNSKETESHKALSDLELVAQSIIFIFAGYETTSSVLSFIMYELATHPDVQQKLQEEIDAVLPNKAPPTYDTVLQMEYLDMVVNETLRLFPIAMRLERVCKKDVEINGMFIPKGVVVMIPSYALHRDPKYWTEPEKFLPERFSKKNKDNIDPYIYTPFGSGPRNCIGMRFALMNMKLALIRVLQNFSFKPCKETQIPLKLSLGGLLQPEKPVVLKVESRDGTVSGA

Stability (Plasma [1]): Stable | Stability [3]: Stable | EC1.5 (Homo sapiens [4]): 660 nM | Stability (Plasma [8]): Stable | solubility [9]: 111 µg/mL (≈ 305 µM) | IC50 (Cytochrome P450 3A4): > 50 µM | logD at 24 h [10]: 2 | EC1.5 (Homo sapiens [11]): 3950 nM | IC50 (Cytochrome P450 2C9): > 50 µM | IC50 (Cytochrome P450 2D6): > 50 µM | Stability (Plasma [12]): Stable | Papp [15]: 2.38 ×10⁻⁶ cm/s
Compound: Cc1cn2cc(NC(=O)c3ccc(N4CCN(C)CC4)cc3)nc2c(C)n1
Activity (Salmonella typhimurium [2]): Non-Toxic | Activity (Salmonella typhimurium [5]): Non-Toxic | Activity (Salmonella typhimurium [6]): Non-Toxic | Activity (Salmonella typhimurium [7]): Non-Toxic | Activity (Salmonella typhimurium [13]): Non-Toxic | IC20 (hERG (KCNH2)): > 10 µM | Stability [14]: Stable

EC1.5 (Homo sapiens [4]): 52 nM | Activity [19]: Not Active | AUC at 240 h [20]: 3900 ng·h/mL | Kp [23]: 3.4 | efflux ratio (P-gp): 4.1 | AUC at 240 h [27]: 7900 ng·h/mL | fAUC (Mus musculus [29]): 0.79 µg·h/mL | EC1.5 (Homo sapiens [11]): 98 nM | fraction unbound [36]: 0.186 | fAUC (Mus musculus [37]): 1.58 µg·h/mL | fraction unbound [38]: 0.197
Compound: Cc1cn2cc(NC(=O)c3ccc(N4CCNC(C)C4)cc3F)nc2c(C)n1 (stereo unspecified)
Activity (Mus musculus [16]): Dose-dependent effect | Activity (Mus musculus [17]): Dose-dependent effect | Activity (Salmonella typhimurium [2]): Toxic | Activity (Mus musculus [18]): 152% | Activity (Salmonella typhimurium [5]): Toxic | Activity (Mus musculus [21]): 24% | Activity (Mus musculus [22]): 150% | Activity (Salmonella typhimurium [6]): Toxic | Activity (Salmonella typhimurium [7]): Toxic | Activity (Mus musculus [24]): Dose-dependent effect | Activity (Mus musculus [25]): 14% | Activity (Mus musculus [26]): 24% | Activity (Mus musculus [28]): 75% | Activity (Mus musculus [30]): 140% | Activity (Mus musculus [31]): 24% | Activity (Mus musculus [32]): 102% | Activity (Salmonella typhimurium [13]): Toxic | Activity (Mus musculus [33]): Dose-dependent effect | Activity (Mus musculus [34]): 0% | Activity (Mus musculus [35]): 54% | Activity (Mus musculus [39]): 13%
